Compound activity: PubChem, several laboratories
PGE2 EP2 inh = inhibitors of human EP2 prostaglandin E2 receptor; P43116; C6 glioma cells expressing human EP2, cAMP TR-FRET; cells stimulated with saturating PGE2; inhibition, % at 25 µM; 0.52% of 260,000 active;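 active = percent inhibition above 40 after rounding to a whole number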;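 note: rat C6 glioma host cells with rolipram phosphodiesterase inhibitor present; the protocol text gives 20 µM as final concentration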
GPR7 antag = blocks human GPR7 receptor signaling; P48145; GPR7-expressing cells, fluorescence antagonist assay; inhibition, % at 4.4 µM; 1.1% of 290,000 active; in the data active = inhibition above about 16%, passing the limit was not always enough;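 note: cells stimulated with the agonist NPW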
Target sequence (P48145 whole entry, looked up): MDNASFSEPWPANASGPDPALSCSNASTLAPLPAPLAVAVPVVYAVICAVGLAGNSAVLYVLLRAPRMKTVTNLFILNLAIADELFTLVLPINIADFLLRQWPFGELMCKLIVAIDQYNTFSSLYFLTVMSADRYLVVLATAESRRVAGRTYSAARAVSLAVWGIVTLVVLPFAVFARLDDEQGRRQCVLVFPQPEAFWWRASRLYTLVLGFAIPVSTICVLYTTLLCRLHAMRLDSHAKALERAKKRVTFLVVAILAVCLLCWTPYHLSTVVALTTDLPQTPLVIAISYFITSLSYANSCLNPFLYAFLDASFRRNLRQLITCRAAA
OX1R antag-1 = blocks the human orexin 1 receptor | O43613 | CHO/OX1R cells, Fluo-8 calcium fluorescence, orexin A | inhibition, % at 5 µM | 0.43% of 330,000 active | AID 434989;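 active = inhibition above its plate's threshold, mean inhibition of all tested compounds on the plate plus 3 SD, cut at about 37% in these data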
CHO parental Ca = counter-screen: ATP calcium response change in parental CHO cells | parental CHO-K1, ATP-induced calcium, Fluo-8 fluorescence | inhibition, % at 5.6 µM | 0.63% of 330,000 active;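 active = inhibition above that plate's mean sample inhibition plus 3 SD, cut at about 26% in these data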
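material = parental CHO cells | also added = ATP as calcium-mobilizing challenge | dosing = single point at 5.6 µM | detection = intracellular calcium via Fluo-8 no-wash fluorescent dye | read-out = % inhibition | benchmarks = low control ATP plus DMSO, high control DMSO only | repeats = one well per compound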
OX1R antag-2 = OX1R (human) antagonism. AID 485270. 1.8% of 330,000 active. inhibition, % at 6.6 µM. OX1R-expressing cells, FRET antagonist read-out; in the data active = inhibition mostly above about 38%, no sharp cut-off; inactive = mostly below about 40%
EP2 modulator = modulators of human EP2 prostaglandin E2 receptor | 0.83% of 260,000 active | EP2-expressing cells, cAMP HTRF FRET, PGE2 co-stimulation | P43116 | AID 940 | induction, % at 25 µM;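 active = compounds whose cAMP rise, as percent of the full-agonist control response, exceeds 60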;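 note: rat C6 glioma line stably carrying human EP2 under a CMV promoter; the protocol text gives 20 µM as final concentration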
Of the large screens only hits and unclear results are named; the others gave an inactive call; ! = not confirmed by another sample. Rows were chosen to be rich in hits. Some 3.7% of all compounds tested hit in one or more screens of this group.

CCNC(=O)NC(=O)c1csc([N+](=O)[O-])c1	OX1R antag-2 40
CCN1CCN(CC#CCOc2ccccc2OC)CC1	none (no result: PGE2 EP2 inh, EP2 modulator)
O=C(COC(=O)c1ccncc1)NCc1ccccc1	none
O=C(CSCC(=O)N1CCCc2ccccc21)Nc1nc(-c2ccccc2)cs1	OX1R antag-2 33
O=C(C1=C[C@H](c2csc3ccccc23)C[C@H](OCc2ccc(CO)cc2)O1)N1CCCCCCC1	none (no result: GPR7 antag, EP2 modulator)
COc1ccc(-c2nc3n(c2NC(C)(C)C)CCN(Cc2cnn(C)c2C)C3)cc1	none (no result: GPR7 antag, OX1R antag-1, CHO parental Ca, OX1R antag-2)
O=C(Nc1ccc([N+](=O)[O-])cn1)c1cccnc1	none (no result: PGE2 EP2 inh, EP2 modulator)
Cn1c(=O)c2c(nc(Br)n2Cc2ccccc2Cl)n(C)c1=O	GPR7 antag 19.3
Nc1cc([N+](=O)[O-])ccc1O	none
CCc1ccc(NC(=O)CSc2nc(O)cc(=O)n2C2CCCC2)cc1	none
COc1cc(/C=C(\C#N)c2nc3ccc(C)cc3[nH]2)c([N+](=O)[O-])cc1OC	none
COc1ccccc1CNS(=O)(=O)c1ccc(-c2cc(C)no2)cc1	OX1R antag-2 66.3 (no result: PGE2 EP2 inh, EP2 modulator)
CC1Sc2ccc(S(=O)(=O)CCC(=O)N3CCN(c4cccc(Cl)c4)CC3)cc2NC1=O (stereo unspecified)	CHO parental Ca 33.9 (no result: PGE2 EP2 inh, EP2 modulator)
CN(C)c1nc(N)nc(-c2nc3ccccc3s2)n1	OX1R antag-2 58.0
CCOC(=O)CCS(=O)(=O)c1nc(-c2ccccc2)cc(C(F)(F)F)n1	GPR7 antag 25.6
CC1CCN(CC[S-])CC1.O.O.[Cl][Pt]	PGE2 EP2 inh 97.1 (no result: GPR7 antag, OX1R antag-1, CHO parental Ca, OX1R antag-2)
CCCCN(C)CC(O)Cn1cc(/C=C/C(=O)c2cccs2)c2ccccc21 (stereo unspecified)	none
COC(=O)c1ccc(N2C(=O)c3ccc(OC)c(OC)c3C2=O)cc1	none (no result: EP2 modulator)
CCOC(=O)c1c(C)nc2c(c1-c1ccccc1)C(=O)c1ccccc1-2	EP2 modulator 61
O=C(NCC1CCCN1S(=O)(=O)c1cccs1)c1cccc([N+](=O)[O-])c1 (stereo unspecified)	OX1R antag-2 55.2 (no result: PGE2 EP2 inh, GPR7 antag, EP2 modulator)
COc1ccc2c(c1)CN([C@H](C)[C@@H]1CC[C@@H]3[C@H]4CC[C@H]5C[C@@H](O)CC[C@]5(C)[C@@H]4CC[C@]31C)CO2	PGE2 EP2 inh 60.7 (no result: GPR7 antag, OX1R antag-1, CHO parental Ca, OX1R antag-2)
COCCNC(=O)/C(C#N)=C1\N=C(N)c2ccccc21	none
Oc1ccc(/C=N/Nc2nc(-c3ccc(Cl)cc3)cc(C(F)(F)F)n2)cc1	none
CC(C)(C)c1ccc(CSc2nnc(-c3ccccn3)n2Cc2ccco2)cc1	none (no result: PGE2 EP2 inh)
NS(=O)(=O)c1ccc(CCNC(=O)CSc2ccsc2[N+](=O)[O-])cc1	OX1R antag-2 44
COc1cccc(OC)c1OCCCc1c(C)n[nH]c1C	GPR7 antag 16
CCCCn1ccnc1C	none (no result: OX1R antag-1, CHO parental Ca, OX1R antag-2)
CCc1c(C)sc2nc(C(C)C)n3c(=O)n(Cc4ccncc4)nc3c12	EP2 modulator 61.4 (no result: PGE2 EP2 inh, GPR7 antag, OX1R antag-1, CHO parental Ca, OX1R antag-2)
Cc1cc(/C=C2\SC(=S)NC2=O)c(C)n1-c1ccccc1	OX1R antag-2 45.3
O=C(Nc1ccncc1)c1ccc2c(c1)S(=O)(=O)c1ccccc1C2=O	OX1R antag-2 75
Cn1cnnc1SCC(=O)NCCC(c1ccccc1)c1ccccc1	none
CCCc1nc(NC2CCCCC2)c(C#N)c2c1COC(C)(C)C2	none
Cc1ccccc1CN(C)CC(=O)Nc1cccc(S(=O)(=O)N(C)c2ccccc2)c1	none
CC1(C)C2CCC1(C)C(OCC[N+](C)(C)CC(=O)OC1CCCCC1)C2 (stereo unspecified)	GPR7 antag 20
O=C(Nc1ccccc1)c1sccc1Oc1ccc([N+](=O)[O-])cc1F	EP2 modulator 63
Cc1cc(S(=O)(=O)Nc2ccc3cn[nH]c3c2)c(C)cc1Cl	CHO parental Ca 40 (no result: PGE2 EP2 inh, EP2 modulator)
O=C(Oc1cc(=O)oc2c1c(=O)n1c3c(cccc23)CC1)c1ccccc1	none
COc1ccc(OC)c(C(=O)c2coc3ccc(OC(C)=O)cc23)c1	none
CCc1c(C)sc2nc(C(C)C)n3c(=O)n(Cc4cccnc4)nc3c12	none (no result: PGE2 EP2 inh, GPR7 antag, OX1R antag-1, CHO parental Ca, OX1R antag-2)
COc1ccc(N2CCN(c3ncnc4c3[nH]c3ccccc34)CC2)cc1	PGE2 EP2 inh 54, OX1R antag-1 71, CHO parental Ca 75, OX1R antag-2 89
